# Assay outcomes from PubChem.
# Measles CPE – protection of cells from measles virus | AID 841 | Measles virus-infected cells, CPE protection, absorbance | protection (pct of control), % at 4 µM | 1.5% of 140,000 active; in the data active = protection mostly above about 24%, no sharp cut-off; inactive = mostly below about 26%
# Pyk2 oligo antag – antagonists of human Pyk2 oligomerization; Q14289; 0.83% of 99,000 active; Q293 cells, Pyk2 FERM NanoBiT luminescence; stronger effect = lower value; z-score (the deposit names both 25 µM and 10 µM);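 active = Z-score of -3 or lower, scaled per plate to the spread of control and sample wells; inactive = z-score above -3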;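 also: negative z-score means lost luminescence so less FERM oligomerization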
# Cav3 T inh – inhibitors of human Cav3.2 T-type calcium channel; B-score at 10 µM; 4% of 100,000 active; O95180; Cav3.2-expressing cells, Fluo-4 calcium fluorescence FDSS; stronger effect = lower value;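 active = single-dose well whose peak fluorescence ratio is a statistical outlier from its plate by either plate-standardised score or position-corrected B-score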
# Phagocytosis inh – macrophage phagocytosis inhibition | J774A.1 macrophage IgG-bead phagocytosis, imaging | inhibition, % at 5 µM | 0.07% of 110,000 active;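 active = inhibition above the mean of the plate negative controls plus 5 SD, cut at about 13% in these data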;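 also: phagocytic index as fraction of beads internalized from green versus red external bead signal; plate controls were DMSO negative control for no effect and cytochalasin-D positive control for full effect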
# DAT uptake mod – human DAT dopamine uptake with cocaine, either direction | AID 449768 | LLC-PK1 hDAT cells, [14C]-dopamine uptake with cocaine IC80; actives deviate in either direction | B-score at 10 µM | 1.3% of 110,000 active | Q01959;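 active = Z score or B-score, a plate-position-corrected score, falls beyond the plate's 99.7% confidence bounds, in either direction; inactive = both scores lie inside the 99.7% bounds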;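 also: scored against the spread of the other compound wells on the same plate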
# Rev-RRE block – inhibitors of HIV-1 Rev-RRE RNA interaction; Rev peptide-RRE RNA binding, FRET; P05866; 0.79% of 97,000 active; AID 704; inhibition, % at 8 µM;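 active = inhibition above the screen-wide mean plus 3 SD, cut at about 35% in these data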;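 also: 0% = median DMSO wells and 100% = median Neomycin B control wells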
# Target sequence (P05866 whole entry, looked up): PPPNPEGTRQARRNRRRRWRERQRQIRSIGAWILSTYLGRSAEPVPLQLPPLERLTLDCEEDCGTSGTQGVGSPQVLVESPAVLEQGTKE
#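 Test system: Cy5-tagged RRE RNA duplex with fluorescein-tagged Rev peptide | Read-out: % inhibition of FRET ratio versus controls | Probe or stimulus: Labelled Rev peptide | Incubation: 5 min RNA-compound premix plus 15 min binding step, 25 °C | Technique: FRET fluorescence readout | Benchmarks: DMSO low control, neomycin B high control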
# * = called active by the depositor; . = no result given; [ ] = dose if it differs, or a comment. Compounds with a hit are over-represented: about 5.9% of the library has one in this group of screens.
SMILES,Measles CPE,Pyk2 oligo antag,Cav3 T inh,Phagocytosis inh,DAT uptake mod,Rev-RRE block
C=CCn1c(/N=C/c2ccc(N(C)C)cc2)nc2ccccc21,7.1,-0.45,-1.97,1.9,0.208,49.5*
CCCCn1c(-c2ccncc2)nc2c1c(=O)[nH]c(=O)n2CC(C)C,29.0,-1.6,3.06*,1.8,0.389,1.8
Cc1cc(NC(=O)C2CC(=O)N(c3ccccc3)C2)no1 (stereo not given),9.0,.,.,-9.9,.,.
CN(C)CCCN(C(=O)c1cccs1)c1nc(-c2ccccc2)cs1,39.9*,0.48,0.268,-1.3,1.45,0.9
COc1ccc(-c2noc3c2-c2nc(-c4ccc(C)cc4)sc2CC3)cc1,.,.,0.952,.,-1.01,.
CC1(c2nnc(-c3ccccc3)o2)CC(c2ccncc2)=NO1 (stereo not given),.,.,0.557,.,-1.78,.
Nc1ccc(C(O)(C(F)(F)F)C(F)(F)F)cc1,3.1,-2.25,.,-0.9,-1.77,3.8
CCOc1ccc(-n2nc3c(=O)n(CCN4CCCCC4)nc(C)c3c2C)cc1,2.7,.,.,-1.7,.,.
O=C(CC(c1ccccc1)c1ccccc1O)NCCN1CCOCC1 (stereo not given),49.9,0.35,0.0608,-2.2,-7.82*,.
Cn1cc(C(=O)c2ccc(Cl)cc2Cl)cc1C(=O)N/N=C(\N)COc1ccccc1,6.3,0.69,-6.6*,0.9,0.239,-4.0
O=C(Nc1ccc(Cl)c(C(F)(F)F)c1)[C@@H]1CC=C[C@@H]2CCN(Cc3ccc(Cl)c(Cl)c3)C(=O)[C@@H]21,.,.,-1.89,.,-0.331,.
CCOC(=O)[C@@H]1[C@H]2COc3ccccc3[C@@H]2N2C(=O)N(c3ccc(F)cc3)C(=O)[C@]12C,.,.,0.236,.,0.028,.
O=C(COC(=O)CCc1ccc(S(=O)(=O)N2CCCCC2)cc1)Nc1ccc2c(c1)OCO2,16.6,1.42,-5.49*,0.1,-0.827,.
CC(=C\c1ccco1)/C=C(\C#N)C(=O)NCCc1c[nH]c2ccccc12,1.5,.,.,-5.1,.,.
CCC(C)NC(=O)COc1ccccc1[N+](=O)[O-] (stereo not given),.,.,.,-5.6,.,.
Cc1cccc(NC(=O)Cn2c(=O)n(Cc3ccco3)c(=N)c3c4c(sc32)COC(C)(C)C4)c1,2.9,-0.31,-4.19*,-0.7,0.221,-4.1
Nc1nncn1C(=O)c1cccs1,3.0,-0.31,-0.822,-0.7,2.79*,8.8
COc1ccc(C(=O)c2coc3ccc(O)c(CN4CCCCC4)c23)cc1,7.0,.,0.543,-0.6,3.53*,1.4
COc1ccc(-c2cnc(SCC(=O)Nc3ccc4c(c3)OCO4)n2Cc2ccco2)cc1,14.6,-2.07,-4.13*,0.0,0.153,30.5
CCCCC(=O)Nc1c(C)cc(C)cc1Cl,2.8,-0.31,1.33,-0.5,0.161,-3.0
Cc1ccc2nc(SCCCCOc3ccccc3)[nH]c2c1,3.4,0.16,-6.25*,.,0.874,14.0
N#Cc1c(NC(=O)Cn2c(=O)oc3ccccc32)oc(-c2ccccc2)c1-c1ccccc1,15.4,-3.77*,-1.46,2.4,0.229,0.5
Cc1ccccc1C(=O)NNC(=O)CSc1nnc(-c2ccncc2)n1-c1ccccc1,12.2,.,.,-4.4,.,.
O=C(NC1CCCCC1)C12CC3CC(CC(Cl)(C3)C1)C2,12.0,.,.,-3.9,.,.
C/C(=N\NC(=O)c1cccc(Cl)c1)C1C(=O)c2ccccc2C1=O,5.0,.,.,-5.5,.,.
SMILES,Measles CPE,Pyk2 oligo antag,Cav3 T inh,Phagocytosis inh,DAT uptake mod,Rev-RRE block
COc1ccc(OC)c(C(c2nnnn2C2CCCC2)N2CCN(c3ccc(F)cc3)CC2)c1 (stereo not given),8.9,-3.25*,-9.36*,0.1,0.0288,5.1
Cc1cc(NC(=O)CCCSc2nc(-c3ccco3)cc(C(F)(F)F)n2)n(-c2ccccc2)n1,13.4,-1.05,-4.3*,.,2.52,2.3
Cc1ccc2oc(-c3ccc(C)c(NC(=S)NC(=O)c4cccs4)c3)nc2c1,59.1*,.,.,.,.,.
Cc1ccc(SCCNC(=O)c2ccc(C)c([N+](=O)[O-])c2)cc1,12.1,1.07,-5.62*,.,1.11,7.1
O=c1ccccn1Cc1c(F)cccc1Cl,30.7,0.66,0.844,0.3,-0.0332,9.5
c1ccc2c(c1)OCC(c1csc3ncnc(N4CCCC4)c13)O2 (stereo not given),7.0,-1.15,-5.08*,-0.3,1.29,2.1
O=C(NCc1ccc(F)cc1)c1cc(S(=O)(=O)N2CCOCC2)ccc1F,30.4,1.08,-5.24*,-2.4,0.0184,4.8
O=C(c1ccccc1)N1CCN2C(=O)c3ccccc3C12c1ccc(Cl)cc1 (stereo not given),7.1,-1.48,-8.39*,-1.3,0.157,8.9
COc1ccc(Cl)cc1C(=O)NCC(C)C,20.8,1.63,-1.83,0.8,0.201,4.0
Cc1oc(-c2ccccc2Cl)nc1CSCC(=O)N1CCCC1,44.4*,-1.44,-0.403,0.7,1.92,-1.5
CN(c1cccc(NC(=O)Cc2ccccc2)c1)S(C)(=O)=O,9.1,-0.35,-0.561,9.7,1.53,3.0
Cc1nn(C)c(C)c1NC(=O)CSc1nc(C2CC2)nc2c1cnn2-c1ccccc1,61.8*,0.29,-0.634,.,-0.681,1.9
COc1cc(/C=C/C(=O)NC(C)(C)C)ccc1OCc1ccccc1,27.5*,.,.,-2.2,.,.
CCOC(=O)CN1C(=O)S/C(=C/c2ccc(N3CCCCC3)o2)C1=O,4.8,-0.71,-1.05,-0.8,-0.186,111.5*[fluorescence artefact?]
O=C(COc1ccc(Br)cc1)N1CCC(c2ccccc2)C1 (stereo not given),0.3,1.12,-4.13*,.,1.3,10.1
CCN(Cc1ccccc1)C(c1cccc(C#N)c1)c1nnnn1C(C)(C)C (stereo not given),7.2,-1.58,-2.24,1.7,0.414,12.6
NNC(=O)c1cc(Br)cs1,5.0,.,.,-1.2,.,.
C=CCn1c(SCC(=O)Nc2sccc2C(N)=O)nc2sc(CC)cc2c1=O,11.0,-3.45*,0.0176,0.7,0.399,12.3
Cc1[nH]nc(-c2ccc(OCc3cnn(-c4ccccc4)c3)cc2O)c1Oc1ccc(F)cc1,4.7,-0.06,0.187,1.1,-1.02,4.0
Cc1ccc(S(=O)(=O)NCCC(=O)NCc2ccco2)cc1,3.0,-0.34,.,-3.3,.,.
CCOC(=O)CN1C(=O)N[C@H](c2ccc(Br)cc2)C(C(C)=O)=C1C,9.4,.,0.313,.,-0.797,.
Cc1cc(NC(=O)Cn2nc3c(cc2=O)CCCC3)ccc1Br,7.6,1.31,-6.16*,-1.8,1.3,5.5
CSc1ccc(CNc2ccc(Cl)cc2)cc1,25.0,1.53,0.31,2.4,-0.582,-4.0
